Results on 33 molecules are retold here after ChEMBL document CHEMBL2146408, “Primary amino acid derivatives: compounds with anticonvulsant and neuropathic pain protection activities” (J Med Chem, 2011).

One may read the TD50 as the 50% point of the dose-response relation for the toxic effect studied. The term ED50 denotes the midpoint of the dose-response relation.

Series [1] in a line: Neurotoxicity in ip dosed NMRI mouse assessed as minimal motor impairment after 30 mins. It counts as toxicity, organism-based. As to conditions: in vivo. A digest of the protocol: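 Adult male NMRI mice dosed ip at UCB Pharma. Neurological toxicity was scored on the rotorod test 30 min after dosing.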
In series [2] the test system is Mus musculus. The series can be described thus: Anticonvulsant activity in ip dosed CF1 mouse assessed as protection against maximal electroshock-induced seizure after 30 mins. As to conditions: 0.5 h. It counts as functional. The method in brief: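 Adult male albino CF-1 (Carworth Farms No. 1) mice dosed ip under the NINDS ASP; maximal electroshock seizure test. For compounds with sufficient activity, a dose-response curve was run at the time of peak effect (hours).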
(In general: Protection in the maximal electroshock model is a classic sign of anticonvulsant action.)

The test system of series [3] is Mus musculus. As to the kind of experiment: Anticonvulsant activity in ip dosed NMRI mouse assessed as protection against 6 Hz psychomotor seizure after 30 mins. The series is classed as functional. As to conditions: 0.5 h; for minimal effective dose: read-out: MED. A digest of the protocol:
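Adult male NMRI mice dosed ip (UCB Pharma). 6 Hz psychomotor seizure model at 44 mA, per Kaminski and co-workers.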

Series [4] has as its system Mus musculus. The series can be described thus: Antinociceptive activity in ip dosed NMRI mouse assessed as inhibition of formalin-induced neuropathic pain after 30 mins. It counts as functional. Conditions: 0.5 h. The method in brief: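 NMRI mice dosed ip at UCB Pharma, then tested in the formalin model of neuropathic pain. ED50 in mg/kg read 30 min after administration. Single-dose runs report the percentage protected.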

In series [5] the test system is Mus musculus. The series can be described thus: Anticonvulsant activity in ip dosed NMRI mouse assessed as protection against maximal electroshock-induced seizure after 30 mins. The series is classed as functional. Conditions: 0.5 h. The method in brief: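 Adult male NMRI mice dosed ip (UCB Pharma). MES test run per the Klitgaard procedure. […] Single-dose runs report the percentage of animals protected.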

The test system of series [6] is Mus musculus. As to the kind of experiment: Anticonvulsant activity in NMRI mouse assessed as protection against subcutaneous pentylenetetrazol-induced seizure at 30 to 300 mg/kg, ip after 0.5 to 4 hrs. It counts as functional, organism-based.
A short description of series [7]: Neurotoxicity in po dosed Sprague-Dawley rat assessed as minimal motor impairment after 30 mins by rotorod test. It counts as toxicity, organism-based. Conditions: in vivo.

Calls of active or inactive are those of the source. No cut-off for these calls is given here.

On to `CC(=O)NC(CN)C(=O)NCc1ccccc1` (racemic), for which the TD50 at 0.5 h in series [1] was above 100 mg/kg. Take `CC(=O)NC(C(=O)NCc1ccccc1)c1cccs1` (centres undefined): the ED50 in the series with Mus musculus [2] was found to be 45 mg/kg. In the case of `CCCC[C@@H](N)C(=O)NCc1ccccc1`, the ED50 is 93 mg/kg with Mus musculus [3], above 71 mg/kg in the series on Mus musculus [4] and 23 mg/kg in the series with Mus musculus [5]. Take `CC(=O)NC(CN1CCOCC1)C(=O)NCc1ccccc1` (racemic): the ED50 in the series on Mus musculus [2] was below 100 mg/kg. Also, in series [1], the TD50 at 0.5 h is 300 mg/kg. As for `CCCOCC(N)C(=O)NCc1ccccc1` (racemic), the median effective dose (ED50) in the series on Mus musculus [3] is above 130 mg/kg; in the series on Mus musculus [4], above 130 mg/kg; with Mus musculus [5], 69 mg/kg. With `CC(=O)N[C@H](C)C(=O)NCc1ccccc1`, in series [1], the TD50 at 0.5 h turned out to be 210 mg/kg. As to `CC(=O)N[C@@H](C(=O)NCc1ccccc1)C(C)C`, the ED50 in the series on Mus musculus [2] was below 100 mg/kg. Further, the TD50 at 0.5 h in series [1] was above 300 mg/kg. As for `CCC(NC(C)=O)C(=O)NCc1ccccc1` (racemic), the ED50 with Mus musculus [2] was below 100 mg/kg. Moreover, in series [1], the TD50 at 0.5 h was above 300 mg/kg.

In the case of `CSCC[C@@H](N)C(=O)NCc1ccccc1`, the minimal effective dose in the series on Mus musculus [3] amounted to 130 mg/kg. In addition, the results for the ED50 in the series on Mus musculus [4] and in the series on Mus musculus [5] were above 76 mg/kg and 75 mg/kg, respectively.

Consider `CC(C)(C)[C@@H](N)C(=O)NCc1ccccc1`, for which the result with Mus musculus [6] was inactive. Besides, the TD50 at 0.5 h in series [7] was above 500 mg/kg.

On to `CC(=O)NC(C)C(=O)NCc1ccccc1` (racemic), for which, in the series with Mus musculus [2], the ED50 is 76 mg/kg. Moreover, the TD50 at 0.5 h in series [1] is 450 mg/kg. On the same counts, the results for `CC(=O)NC(CN(C)C)C(=O)NCc1ccccc1` (racemic) are below 30 mg/kg and below 100 mg/kg. `N[C@H](CCO)C(=O)NCc1ccccc1`: the ED50 is above 120 mg/kg with Mus musculus [3], above 67 mg/kg in the series on Mus musculus [4] and above 160 mg/kg in the series on Mus musculus [5]. As for `N[C@H](Cc1ccccc1)C(=O)NCc1ccccc1`, in the series on Mus musculus [3], the minimal effective dose amounted to 81 mg/kg. For the same molecule, the ED50 was above 37 mg/kg in the series on Mus musculus [4] and 40 mg/kg in the series with Mus musculus [5]. For `NC(CN1CCOCC1)C(=O)NCc1ccccc1` (racemic), the ED50 with Mus musculus [3] was above 84 mg/kg; in the series with Mus musculus [4], 69 mg/kg; with Mus musculus [5], 89 mg/kg. As to `CC(=O)N[C@H](CO)C(=O)NCc1ccccc1`, the TD50 at 0.5 h in series [1] is above 500 mg/kg.

In the case of `CC(=O)NC(C(=O)NCc1ccccc1)c1ccccn1` (racemic), the ED50 in the series with Mus musculus [2] stood at 11 mg/kg.

Regarding `CCC[C@H](N)C(=O)NCc1ccccc1`, the ED50 is above 210 mg/kg in the series on Mus musculus [3], 100 mg/kg with Mus musculus [4] and above 37 mg/kg in the series on Mus musculus [5]. In the case of `CCCC(NC(C)=O)C(=O)NCc1ccccc1` (racemic), in the series on Mus musculus [2], the ED50 amounted to 38 mg/kg. `COC[C@H](NC(C)=O)C(=O)NCc1ccccc1`: the TD50 at 0.5 h in series [1] was above 300 mg/kg.

For the molecule `CC(=O)NC(CO)C(=O)NCc1ccccc1` (racemic), the ED50 in the series on Mus musculus [2] is below 100 mg/kg. Moreover, in series [1], the TD50 at 0.5 h is below 300 mg/kg.

As to `O=C1NC(=O)C(c2ccccc2)(c2ccccc2)N1` [PHENYTOIN], the TD50 at 0.5 h in series [7] is above 3000 mg/kg. As to `CCCC(CCC)C(=O)O` [VALPROIC ACID], the ED50 in the series with Mus musculus [2] is 270 mg/kg. `COCC(N)C(=O)NCc1ccccc1` (racemic): the ED50 with Mus musculus [2] turned out to be 84 mg/kg. In addition, the TD50 at 0.5 h in series [1] turned out to be 290 mg/kg. Consider `NCC(N)C(=O)NCc1ccccc1` (racemic), for which the ED50 with Mus musculus [5] is above 68 mg/kg. Take `CC(=O)N[C@@H](C)C(=O)NCc1ccccc1`: in series [1], the TD50 at 0.5 h turned out to be 840 mg/kg. Take `COC[C@@H](NC(C)=O)C(=O)NCc1ccccc1` [LACOSAMIDE]: in the series with Mus musculus [6], the result was inactive. Besides, the TD50 at 0.5 h in series [7] is above 500 mg/kg.

In the case of `C=CCOCC(NC(C)=O)C(=O)NCc1ccccc1` (racemic), the ED50 with Mus musculus [2] is below 30 mg/kg. Further, in series [1], the TD50 at 0.5 h is below 30 mg/kg. For the molecule `CC(=O)N[C@@H](C(=O)NCc1ccccc1)C(C)(C)C`, the ED50 in the series with Mus musculus [2] is above 300 mg/kg. In series [1], the TD50 at 0.5 h was above 300 mg/kg. Turning to `CC(C)[C@H](N)C(=O)NCc1ccccc1`, the result with Mus musculus [6] was inactive. The TD50 at 0.5 h in series [1] is above 300 mg/kg. On to `CC(=O)NC(C(=O)NCc1ccccc1)c1ccccc1` (racemic), for which the ED50 in the series with Mus musculus [2] stood at 20 mg/kg. In the case of `C#CCOCC(NC(C)=O)C(=O)NCc1ccccc1` (racemic), the TD50 at 0.5 h in series [1] was 59 mg/kg. For `CC(=O)NC(C(=O)NCc1ccccc1)c1ccsc1` (racemic), the median effective dose (ED50) in the series with Mus musculus [2] came out at 88 mg/kg.
